Experimental data: ChEMBL document CHEMBL4052623, “Synthesis and antiproteasomal activity of novel O-benzyl salicylamide-based inhibitors built from leucine and phenylalanine” (Eur J Med Chem, 2017)
Active and inactive are the calls of the source. The calls are words filed in the database; no cut-off is given here.

Experiments:
U-266 [1] = test: Induction of apoptosis in human U266 cells assessed as downregulation of Mcl-1 level at 250 nM after 16 to 24 hrs by Western blot method; format: functional, cell-based
In short: (§1)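 Treated U266 cells harvested in Laemmli sample buffer. Proteins separated by SDS-PAGE and electroblotted to nitrocellulose. Membranes blocked, probed overnight with specific primary antibodies, then detected with peroxidase-conjugated secondary antibodies.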

U-266 [2] = test: Effect on beta-actin protein levels in human U266 cells at 250 nM after 2 to 24 hrs by Western blot analysis; format: ADME, cell-based; conditions: u-266, 0.25 µM; in short: as §1
U-266 [3] = test: Antiproliferative activity against human U266 cells after 72 hrs by calcein AM staining based fluorescence assay; format: functional; conditions: U-266, 72 h
In short: (§2)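 Cells treated with three-fold compound dilutions in triplicate for 72 h. Calcein AM added afterwards and live-cell fluorescence read at 485/538 nm (ex/em). GI50, the concentration lethal to 50% of tumour cells, calculated from dose-response curves.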

U2OS [4] = test: Cytotoxicity against human U2OS cells at 6.25 uM after 16 hrs by live-cell imaging microscopic analysis; format: cell-based
In short: (§3)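 U2OS degron-GFP cells plated at 10,000 cells/well and treated with a range of compound concentrations. Proliferation followed by live-cell time-lapse imaging as percent confluence (occupied image area) over time, up to 72 h.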

K562 = test: Antiproliferative activity against human K562 cells after 72 hrs by calcein AM staining based fluorescence assay; format: functional; conditions: K562, 72 h; in short: as §2
[5] = target: T1, Proteasome component C5 (Homo sapiens) (UniProt P20618); test: Inhibition of caspase like activity of 26S proteasome beta 1 subunit in human U266 cells assessed as residual activity using […] as substrate at 10 uM preincubated for 1 hr followed by substrate addition and measured after 4 hrs by fluorescence assay relative to control; format: cell-based
T1 sequence (whole entry): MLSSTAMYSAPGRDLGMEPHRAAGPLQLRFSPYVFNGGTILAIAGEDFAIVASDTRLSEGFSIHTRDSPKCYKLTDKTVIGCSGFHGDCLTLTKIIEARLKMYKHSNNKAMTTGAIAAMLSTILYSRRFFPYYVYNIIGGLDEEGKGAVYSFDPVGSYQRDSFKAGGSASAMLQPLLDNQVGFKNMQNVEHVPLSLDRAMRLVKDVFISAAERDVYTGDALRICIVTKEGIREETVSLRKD

Homo sapiens [6] = organism: Homo sapiens; test: Inhibition of proteasome in human U2OS cells stably expressing GFP fused to short degron assessed as increase in GFP accumulation pre-incubated for 1 hr and measured after 9 hrs by live-cell imaging microscopy; format: cell-based
Homo sapiens [7] = organism: Homo sapiens; test: Inhibition of proteasome in human U2OS cells stably expressing GFP fused to short degron assessed as increase in GFP accumulation at 200 nM […] by live-cell imaging microscopy; format: cell-based
Homo sapiens [8] = organism: Homo sapiens; test: Inhibition of proteasome in human U266 cells assessed as increase in p27KIP level up to 24 hrs by Western blot method; format: cell-based; in short: as §1
[9] = target: T2, Proteasome Macropain subunit MB1 (Homo sapiens, UniProt P28074); test: Inhibition of chymotrypsin-like activity of 26S proteasome beta 5 subunit in human U266 cells using Suc-LLVY-aminoluciferin as substrate after 1 hr by Proteosome-Glo luminescence assay; format: cell-based
T2 sequence (P28074 whole entry): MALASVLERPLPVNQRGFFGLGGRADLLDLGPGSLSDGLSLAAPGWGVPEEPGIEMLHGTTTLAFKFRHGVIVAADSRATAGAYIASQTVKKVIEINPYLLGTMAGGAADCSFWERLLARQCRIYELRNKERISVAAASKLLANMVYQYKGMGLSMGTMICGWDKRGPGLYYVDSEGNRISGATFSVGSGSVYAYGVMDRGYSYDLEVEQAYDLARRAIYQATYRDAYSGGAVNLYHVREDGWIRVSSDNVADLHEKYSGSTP
In short: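 U266 multiple myeloma cells plated at 20,000 cells/well and exposed to varying compound concentrations for 1 h at 37 °C, in duplicate. 26S proteasome activity measured immediately as luciferase-coupled hydrolysis of the β5 substrate Suc-LLVY-aminoluciferin (Proteasome-Glo), read by luminescence. Activity normalised to untreated cells; IC50 derived from dose-response curves.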

U-266 [10] = test: Induction of apoptosis in human U266 cells assessed as PARP1 cleavage at 250 nM after 16 to 24 hrs by Western blot method; format: functional, cell-based; in short: as §1
U2OS [11] = test: Antiproliferative activity against human U2OS cells at 200 nM after 72 hrs by live-cell imaging microscopic analysis; format: functional, cell-based; in short: as §3
U-266 [12] = test: Effect on alpha-tubulin protein levels in human U266 cells at 250 nM after 2 to 24 hrs by Western blot analysis; format: ADME, cell-based; conditions: u-266, 0.25 µM; in short: as §1
U2OS [13] = test: Antiproliferative activity against human U2OS cells up to 1 uM after 48 hrs by live-cell imaging microscopic analysis; format: functional, cell-based; in short: as §3
CCRF-CEM = test: Antiproliferative activity against human CEM cells after 72 hrs by calcein AM staining based fluorescence assay; format: functional; in short: as §2
Homo sapiens [14] = organism: Homo sapiens; test: Inhibition of proteasome in human U266 cells assessed as increase in accumulation of polyubiquitinated proteins at 250 nM by Western blot analysis; format: cell-based; conditions: TDE = time-dependent effect; in short: as §1
U-266 [15] = test: Induction of apoptosis in human U266 cells assessed as caspase-7 cleavage at 250 nM after 16 to 24 hrs by Western blot method; format: functional, cell-based; in short: as §1
[16] = target: T3, Proteasome Macropain subunit MB1 (Homo sapiens) (UniProt P28074); test: Inhibition of chymotrypsin like activity of 26S proteasome beta 5 subunit in human U266 cells assessed as residual activity using N-Suc-LLVY-AMC as substrate at 10 uM preincubated for 1 hr followed by substrate addition and measured after 4 hrs by fluorescence assay relative to control; format: cell-based
T3 sequence (whole entry): T2 sequence (P28074 whole entry)

[17] = target: Proteasome Macropain subunit (Homo sapiens) (UniProt P49721); test: Inhibition of trypsin like activity of 26S proteasome beta 2 subunit in human U266 cells assessed as residual activity using […] as substrate at 10 uM preincubated for 1 hr followed by substrate addition and measured after 4 hrs by fluorescence assay relative to control; format: cell-based
U2OS [18] = test: Antiproliferative activity against human U2OS cells up to 1 uM after 24 hrs by live-cell imaging microscopic analysis; format: functional, cell-based; in short: as §3
U-266 [19] = test: Induction of apoptosis in human U266 cells assessed as increase in caspase-3/7 activity using Ac-DEVD-AMC as substrate at 250 nM by fluorescence assay; format: functional, cell-based; conditions: TDE = time-dependent effect
In short: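 Homogenates clarified at 10,000 × g for 30 min at 4 °C and protein-equalised. Lysates incubated with 100 µM Ac-DEVD-AMC in pH 7.3 PIPES/EGTA/MgCl2/DTT buffer. Fluorescence read at 355/460 nm and normalised to untreated control.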

Homo sapiens [20] = organism: Homo sapiens; test: Inhibition of proteasome in human U266 cells assessed as increase in accumulation of polyubiquitinated proteins by Western blot analysis; format: cell-based; conditions: TDE = time-dependent effect; in short: as §1

Sequence of Proteasome Macropain subunit (Homo sapiens) (P49721 whole entry): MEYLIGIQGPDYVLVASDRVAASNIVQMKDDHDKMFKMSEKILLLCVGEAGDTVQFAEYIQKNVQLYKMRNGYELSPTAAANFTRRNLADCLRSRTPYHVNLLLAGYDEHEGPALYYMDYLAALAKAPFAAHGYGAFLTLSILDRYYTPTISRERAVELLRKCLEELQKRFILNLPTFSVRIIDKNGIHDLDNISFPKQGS

SMILES	GI50 (U-266 [3]) [nM]	GI50 (K562) [nM]	Activity [5] [%]	inhibition (Homo sapiens [6])	IC50 [9] [nM]	GI50 (CCRF-CEM) [nM]	Activity [16] [%]	Activity [17] [%]	also measured
CC(C)CC(C=O)NC(=O)[C@H](Cc1ccccc1)NC(=O)[C@H](CC(C)C)NC(=O)c1cc(Cl)ccc1OCc1ccccc1 (some centres undefined)	150	570	74.6	Dose-dependent effect	90	280	13.4	81.8	Activity (U-266 [1]): Active; Activity (U-266 [2]): Non-Toxic; Activity (U2OS [4]): Toxic; inhibition (Homo sapiens [7]): Active; inhibition (Homo sapiens [8]): Dose-dependent effect; Activity (U-266 [10]): Active; Activity (U2OS [11]): inactive; Activity (U-266 [12]): Non-Toxic; Activity (U2OS [13]): Active; inhibition (Homo sapiens [14]): Tde; Activity (U-266 [15]): Active; Activity (U2OS [18]): inactive; Activity (U-266 [19]): Tde
CC(C)C[C@H](NC(=O)c1cc(Cl)ccc1OCc1ccccc1)C(=O)N[C@@H](CC(C)C)C(=O)N[C@@H](C=O)CC(C)C	380	980	35.5		182	580	18	74.3	
CC(C)C[C@H](NC(=O)c1cc(Cl)ccc1O)C(=O)N[C@H](C=O)Cc1ccccc1	64900	57900	> 100		> 1000	27700	> 100	81	
O=C[C@H](Cc1ccccc1)NC(=O)[C@H](Cc1ccccc1)NC(=O)c1cc(Cl)ccc1OCc1ccccc1	21700	27100	71.5		> 1000	15500	97.3	78.4	
CC(C)C[C@@H](C=O)NC(=O)[C@H](CC(C)C)NC(=O)[C@H](CC(C)C)NC(=O)c1cc(Cl)ccc1OCc1ccccc1	200	760	34.6		57	410	11.8	54.2	
CC(C)C[C@H](NC(=O)c1cc(Cl)ccc1OCc1ccccc1)C(=O)N[C@@H](Cc1ccccc1)C(=O)N[C@@H](C=O)CC(C)C	210	730	19.7		75	400	20.7	> 100	
CC(C)C[C@H](NC(=O)c1cc(Cl)ccc1OCc1ccccc1)C(=O)N[C@@H](Cc1ccccc1)C(=O)NC(C=O)Cc1ccccc1 (some centres undefined)	460	1280	> 100	Dose-dependent effect	168	400	29.1	62.3	
CC(C)C[C@H](NC(=O)c1cc(Cl)ccc1OCc1ccccc1)C(=O)N[C@@H](CC(C)C)C(=O)NC(C=O)Cc1ccccc1 (some centres undefined)	540	1050	66.2	Dose-dependent effect	197	790	27.9	48.4	
CC(C)CC(C=O)NC(=O)[C@H](CC(C)C)NC(=O)c1cc(Cl)ccc1OCc1ccccc1 (some centres undefined)	37000	21000	35.3		> 1000	16300	84.3	88.1	
CC(C)C[C@@H](C=O)NC(=O)[C@H](Cc1ccccc1)NC(=O)[C@H](CC(C)C)NC(=O)c1cc(Cl)ccc1OCc1ccccc1	170	1040	40.2	Dose-dependent effect	67	430	10.6	42.5	
CC(C)C[C@@H](C=O)NC(=O)c1cc(Cl)ccc1OCc1ccccc1	55800	23600	68.2		> 1000	24300	68.8	57.5	
CC(C)C[C@H](NC(=O)c1cc(Cl)ccc1OCc1ccccc1)C(=O)N[C@H](C=O)Cc1ccccc1	14800	16300	67.8		> 1000	11000	85.2	85.9	
CC(C)CC(C=O)NC(=O)[C@H](Cc1ccccc1)NC(=O)c1cc(Cl)ccc1OCc1ccccc1 (some centres undefined)	17700	17300	39.9		> 1000	15100	95	92	
CC(C)C[C@H](NC(=O)[C@H](Cc1ccccc1)NC(=O)c1cnccn1)B(O)O [BORTEZOMIB]	1	7	0			1	1.5	86.1	inhibition (Homo sapiens [20]): Tde
CC(C)C[C@H](NC(=O)c1cc(Cl)ccc1OCc1ccccc1)C(=O)N[C@@H](Cc1ccccc1)C(=O)N[C@H](C=O)Cc1ccccc1	400	1450	> 100	Dose-dependent effect	110	440	25.8	47.2	
CC(C)C[C@@H](C=O)NC(=O)[C@H](Cc1ccccc1)NC(=O)[C@H](CC(C)C)NC(=O)c1cc(Cl)ccc1O	670	2100	28.9	Dose-dependent effect	237	780	27.9	72.6	
CC(C)CC(C=O)NC(=O)[C@H](CC(C)C)NC(=O)[C@H](CC(C)C)NC(=O)c1cc(Cl)ccc1OCc1ccccc1 (some centres undefined)	290	610	39.2	Dose-dependent effect	99	490	10.4	64.2	
O=C[C@H](Cc1ccccc1)NC(=O)c1cc(Cl)ccc1OCc1ccccc1	63800	33300	53		> 1000	17700	70.8	70.2	
CC(C)C[C@H](NC(=O)c1cc(Cl)ccc1O)C(=O)N[C@@H](Cc1ccccc1)C(=O)N[C@H](C=O)Cc1ccccc1	2230	6900	73.5	Dose-dependent effect	740	2300	71.7	84.2	
